{"data": "Measurements gathered from unrelated publications", "P2RX7": "P2X purinoceptor 7 (P2RX7, Homo sapiens, UniProt Q99572)", "DCAF1": "DDB1- and CUL4-associated factor 1 (DCAF1, Homo sapiens, UniProt Q9Y4B6)", "4-aminobutyrate aminotransferase, mitochondrial": "4-aminobutyrate aminotransferase, mitochondrial (Homo sapiens, UniProt P80404)", "note": "Compare with care: the assays were run in different laboratories."}
{"SMILES": "O=C(c1ccc(Br)cc1)N1CCC(n2cncc2-c2ccc(OS(=O)(=O)c3cccc4cnccc34)cc2)CC1", "target": "P2RX7", "test": "ligand displacement, radioligand", "conditions": "1 µM, cell membranes", "quantity": "inhibition", "value": "> 70%"}
{"SMILES": "COc1ccccc1C(=O)/C=C/c1cn(Cc2cn(-c3ccnc4cc(Cl)ccc34)nn2)c2ccccc12", "target": "Calcium-dependent protein kinase 1 (CDPK1, Plasmodium falciparum, UniProt P62344)", "test": "enzyme activity, inhibitor, ADP detection", "conditions": "5 µM", "quantity": "inhibition", "value": "88.3%"}
{"SMILES": "CNc1ncc2c(/C=C/C(=O)N3CCC(OC)CC3)nn(Cc3cccc(C(F)(F)F)c3)c2n1", "target": "Mitogen-activated protein kinase kinase kinase 11 (MAP3K11, Homo sapiens, UniProt Q16584)", "test": "enzyme activity, inhibitor, radiometric", "conditions": "1 µM", "quantity": "remaining activity", "value": "97%"}
{"SMILES": "O=C(c1ccc(I)cc1)N1CCC(n2cncc2-c2ccc(OS(=O)(=O)c3cccc4cnccc34)cc2)CC1", "target": "P2RX7", "test": "ligand displacement, radioligand", "conditions": "1 µM, cell membranes", "quantity": "inhibition", "value": "> 70%"}
{"SMILES": "C=CC(=O)N1CCC(COCC(=O)N2CCN(c3nc(-c4cnc(N)nc4C(F)F)nc(N4CCOC[C@@H]4C)n3)CC2)CC1", "target": "Ribosomal protein S6 kinase alpha-4, N-terminal kinase domain (RPS6KA4, Homo sapiens, UniProt O75676)", "test": "binding, competition with immobilised ligand", "conditions": "1 µM", "quantity": "remaining binding", "value": "93%"}
{"SMILES": "Cc1cc([C@@H](C)Nc2ccccc2C(=O)O)c2nc(N3CCC(F)(F)CC3)c(C#N)c(=O)n2c1", "target": "Hepatocyte growth factor receptor (MET, Homo sapiens, UniProt P08581)", "test": "binding, competition with immobilised ligand", "conditions": "1 µM", "quantity": "remaining binding", "value": "100%"}
{"SMILES": "C[C@@H]1CN(c2ccc(-c3cc(C(=O)NCCOCCOCCOCCOCCOCCOCCNC(=O)/C=C/c4[nH]cc(C(=O)N[C@@H](CC(N)=O)c5ccc(F)c(Cl)c5)c4-c4ccc(Cl)cc4F)ccc3F)cc2NC(=O)c2ccc(F)cc2C(F)(F)F)C[C@H](C)N1C", "target": "DCAF1", "test": "thermal stability, DSF", "conditions": "5.5 µM", "quantity": "ΔTm", "value": "5.3 °C"}
{"SMILES": "N[C@H]1CC(C(=O)O)=CC(F)(F)C1", "target": "4-aminobutyrate aminotransferase, mitochondrial", "test": "enzyme activity, inhibitor", "quantity": "kinact/KI", "value": "2 M⁻¹ s⁻¹"}
{"SMILES": "COc1cc(-c2cncc3c2CN(C)Cc2cc(N4CCNCC4)ccc2-3)cc(OC)c1OC", "target": "Hepatocyte growth factor receptor (MET, Homo sapiens, UniProt P08581, Y1230H)", "test": "enzyme activity, inhibitor", "conditions": "1 µM", "quantity": "remaining activity", "value": "86%"}
{"SMILES": "Cc1cc(NC(=O)c2cccc(NC(=O)/C=C/CN(C)C)c2)ccc1Nc1nccc(-c2cccnc2)n1", "target": "Interleukin-1 receptor-associated kinase 1 (IRAK1, Homo sapiens, UniProt P51617)", "test": "binding, competition with immobilised ligand", "conditions": "1 µM", "quantity": "remaining binding", "value": "11%"}
{"SMILES": "Cc1nn(CCc2ccccc2)c2ncc(C(=O)NCc3cccnc3)c(Cl)c12", "target": "Prolyl endopeptidase (PREP, Homo sapiens, UniProt P48147)", "test": "enzyme activity, inhibitor, fluorescence", "quantity": "kinact", "value": "0.000233 s⁻¹"}
{"SMILES": "N[C@H]1C=C(C(=O)O)CC(F)(F)C1", "target": "4-aminobutyrate aminotransferase, mitochondrial", "test": "enzyme activity, inhibitor", "quantity": "kinact/KI", "value": "2.83 M⁻¹ s⁻¹"}
{"SMILES": "C[C@@H]1CN(c2ccc(-c3cc(C(=O)NCCOCCOCCOCCOCCNC(=O)Cn4cc(-c5[nH]cc(C(=O)N[C@@H](CC(N)=O)c6ccc(F)c(Cl)c6)c5-c5ccc(Cl)cc5F)cn4)ccc3F)cc2NC(=O)c2c[nH]c(=O)cc2C(F)(F)F)C[C@H](C)N1C", "target": "DCAF1", "test": "thermal stability, DSF", "conditions": "5.5 µM", "quantity": "ΔTm", "value": "8 °C"}
